Active and inactive are the calls of the source. The rule behind the calls is not given here.
Assays:
[1] = Displacement of [3H]TCP from rat cerebral cortex PCP receptor; type: tissue-based
Procedure, shortened: (§1)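 Radioligand binding on rat cerebral cortex preparations: [35S]TBPS (GABA-gated Cl⁻ channel), [125I]apamin (SKCa), [3H]batrachotoxinin (Na⁺ site 2), [35S]dATPαS (P2Y), [3H]TCP (PCP), [3H]flunitrazepam (central BZD).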

[2] = Displacement of [3H]D888 from rat cerebral cortex L-type calcium channel verapamil binding site; type: tissue-based
[3] = test system: Mus musculus; test: Anticonvulsant activity in mouse assessed as protection against 6 Hz psychomotor seizure at 100 mg/kg, ip after 1 hr; type: functional, organism-based
Procedure, shortened: (§2)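 Suspension in 0.5% methylcellulose given ip to mice; corneal stimulation with 0.2 ms monopolar rectangular pulses at 6 Hz for 3 s from a constant current device, mice restrained then released to observation cage. Protected if normal exploratory behaviour resumed within 10 s of stimulation. Scored as protected/tested, 4 mice per group.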

[4] = test system: Mus musculus; test: Anticonvulsant activity in mouse assessed as protection against 6 Hz psychomotor seizure at 100 mg/kg, ip after 2 hrs; type: functional, organism-based; procedure, shortened: as §2
[5] = test system: Mus musculus; test: Neurotoxicity in mouse at 100 mg/kg, ip after 2 hrs by rotarod test; type: toxicity, organism-based; conditions: in vivo
Procedure, shortened: (§3)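 Mice were dosed ip with compound suspended in 0.5% methylcellulose. Rotarod: a 1 in. knurled rod turning at 6 rpm. Neurotoxicity was scored as failure to stay on the rod for at least 1 min in each of three trials. Results are given as the number of animals affected out of the number tested.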

[6] = test system: Mus musculus; test: Anticonvulsant activity in mouse assessed as protection against 6 Hz psychomotor seizure at 100 mg/kg, ip after 0.5 hrs; type: functional, organism-based; procedure, shortened: as §2
[7] = test system: Mus musculus; test: Anticonvulsant activity in mouse assessed as protection against 6 Hz psychomotor seizure at 100 mg/kg, ip after 4 hrs; type: functional, organism-based; procedure, shortened: as §2
[8] = test system: Mus musculus; test: Neurotoxicity in mouse at 100 mg/kg, ip after 4 hrs by rotarod test; type: toxicity, organism-based; conditions: in vivo; procedure, shortened: as §3
[9] = […] from rat cerebral cortex GABA-gated chloride channel; type: tissue-based
[10] = Displacement of [35S]dATPalpha S from rat cerebral cortex P2Y receptor; type: tissue-based; procedure, shortened: as §1
[11] = test system: Rattus norvegicus; test: Anticonvulsant activity in rat assessed as protection against maximal electric shock-induced seizures at 30 mg/kg, po measured after 0.5 hrs; type: functional, organism-based
Procedure, shortened: (§4)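 Rats dosed ip or orally as 0.5% methylcellulose suspension; maximal electroshock at listed time. Protection = abolition of hindlimb tonic extension; 4 rats per group, scored protected/tested.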

[12] = test system: Rattus norvegicus; test: Anticonvulsant activity in rat assessed as protection against maximal electric shock-induced seizures at 30 mg/kg, po measured after 1 hr; type: functional, organism-based; procedure, shortened: as §4
[13] = test system: Mus musculus; test: Anticonvulsant activity in mouse assessed as protection against maximal electric shock-induced seizures at 100 mg/kg, ip measured after […]; type: functional, organism-based
[14] = test system: Rattus norvegicus; test: Anticonvulsant activity in rat assessed as protection against maximal electric shock-induced seizures at 30 mg/kg, po measured after 2 hrs; type: functional, organism-based; procedure, shortened: as §4
[15] = test system: Rattus norvegicus; test: Anticonvulsant activity in rat assessed as protection against maximal electric shock-induced seizures at 30 mg/kg, po measured after 4 hrs; type: functional, organism-based; procedure, shortened: as §4
[16] = test system: Rattus norvegicus; test: Neurotoxicity in rat at 30 mg/kg, ip after […] by rotarod test; type: toxicity, organism-based; conditions: in vivo
[17] = test system: Rattus norvegicus; test: Neurotoxicity in rat at 30 mg/kg, ip after 0.5 hrs by rotarod test; type: toxicity, organism-based; conditions: in vivo
[18] = test system: Rattus norvegicus; test: Neurotoxicity in rat at 30 mg/kg, ip after 1 hr by rotarod test; type: toxicity, organism-based; conditions: in vivo
[19] = test system: Rattus norvegicus; test: Neurotoxicity in rat at 30 mg/kg, ip after 2 hrs by rotarod test; type: toxicity, organism-based; conditions: in vivo
[20] = test system: Rattus norvegicus; test: Neurotoxicity in rat at 30 mg/kg, ip after 4 hrs by rotarod test; type: toxicity, organism-based; conditions: in vivo
[21] = test system: Rattus norvegicus; test: Neurotoxicity in rat at 30 mg/kg, po after […] by rotarod test; type: toxicity, organism-based; conditions: in vivo
[22] = test system: Rattus norvegicus; test: Neurotoxicity in rat at 30 mg/kg, po after 0.5 hrs by rotarod test; type: toxicity, organism-based; conditions: in vivo
[23] = test system: Rattus norvegicus; test: Neurotoxicity in rat at 30 mg/kg, po after 1 hr by rotarod test; type: toxicity, organism-based; conditions: in vivo
[24] = test system: Rattus norvegicus; test: Neurotoxicity in rat at 30 mg/kg, po after 2 hrs by rotarod test; type: toxicity, organism-based; conditions: in vivo
[25] = test system: Rattus norvegicus; test: Neurotoxicity in rat at 30 mg/kg, po after 4 hrs by rotarod test; type: toxicity, organism-based; conditions: in vivo
[26] = test system: Mus musculus; test: Anticonvulsant activity in mouse assessed as protection against maximal electric shock-induced seizures at 30 mg/kg, ip measured after 1 hr; type: functional, organism-based
Procedure, shortened: (§5)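 Mice dosed ip with suspension in 0.5% methylcellulose; maximal electroshock applied at the listed time after dosing. Protection = abolition of hindlimb tonic extension component of seizure; reported as animals protected/animals tested.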

[27] = test system: Mus musculus; test: Anticonvulsant activity in mouse assessed as protection against maximal electric shock-induced seizures at 30 mg/kg, ip measured after 4 hrs; type: functional, organism-based; procedure, shortened: as §5
[28] = test system: Mus musculus; test: Anticonvulsant activity in mouse assessed as protection against maximal electric shock-induced seizures at 100 mg/kg, ip measured after 0.5 hrs; type: functional, organism-based; procedure, shortened: as §5
[29] = test system: Mus musculus; test: Anticonvulsant activity in mouse assessed as protection against maximal electric shock-induced seizures at 100 mg/kg, ip measured after 1 hr; type: functional, organism-based; procedure, shortened: as §5
[30] = test system: Mus musculus; test: Anticonvulsant activity in mouse assessed as protection against maximal electric shock-induced seizures at 100 mg/kg, ip measured after 4 hrs; type: functional, organism-based; procedure, shortened: as §5
[31] = test system: Mus musculus; test: Neurotoxicity in mouse at 30 mg/kg, ip after […] by rotarod test; type: toxicity, organism-based; conditions: in vivo
[32] = test system: Mus musculus; test: Neurotoxicity in mouse at 30 mg/kg, ip after 0.5 hrs by rotarod test; type: toxicity, organism-based; conditions: in vivo; procedure, shortened: as §3
[33] = test system: Mus musculus; test: Neurotoxicity in mouse at 30 mg/kg, ip after 1 hr by rotarod test; type: toxicity, organism-based; conditions: in vivo
[34] = test system: Mus musculus; test: Neurotoxicity in mouse at 30 mg/kg, ip after 4 hrs by rotarod test; type: toxicity, organism-based; conditions: in vivo; procedure, shortened: as §3
[35] = test system: Mus musculus; test: Neurotoxicity in mouse at 100 mg/kg, ip after 1 hr by rotarod test; type: toxicity, organism-based; conditions: in vivo; procedure, shortened: as §3
[36] = test system: Rattus norvegicus; test: Anticonvulsant activity in rat assessed as protection against maximal electric shock-induced seizures at 30 mg/kg, ip measured after 1 hr; type: functional, organism-based; procedure, shortened: as §4
[37] = test system: Rattus norvegicus; test: Anticonvulsant activity in rat assessed as protection against maximal electric shock-induced seizures at 30 mg/kg, ip measured after 4 hrs; type: functional, organism-based; procedure, shortened: as §4
[38] = test system: Rattus norvegicus; test: Anticonvulsant activity in rat assessed as protection against maximal electric shock-induced seizures at 30 mg/kg, po measured after […]; type: functional, organism-based

For C[C@]12N[C@H](Cc3ccccc31)c1ccccc12 [DIZOCILPINE], the IC50 [1] was 0.0046 µM.
With COc1ccc(CCN(C)CCCC(C#N)(c2cc(OC)c(OC)c(OC)c2)C(C)C)cc1OC (configuration not stated) [GALLOPAMIL] the IC50 [2] was 0.015 µM.
In the case of Cc1ccc(OCCNC(C)CO)c(C)c1 (configuration not stated), the Activity [3] is reported as “inactive”, the Activity [4] is reported as “inactive” and the Activity [5] is reported as “Non-toxic”. The Activity [6] was “inactive”, the Activity [7] was “inactive” and the Activity [8] was “Non-toxic”.
With C=C(C)[C@@H]1[C@H]2OC(=O)[C@@H]1[C@]1(O)C[C@H]3O[C@]34C(=O)O[C@H]2[C@]14C [PICROTOXININ] the IC50 [9] was 0.077 µM.
In the case of Nc1ncnc2c1ncn2[C@@H]1O[C@H](COP(O)(=S)OP(=O)(O)OP(=O)(O)O)[C@@H](O)[C@H]1O (some centres not stated), the IC50 [10] is reported as 0.029 µM.
For Cc1cccc(OCCCN2CCCC(O)C2)c1C (configuration not stated), the Activity [11] was “inactive”, the Activity [12] was “inactive” and the Activity [13] was “Active”. The Activity [4] was “inactive”, the Activity [5] was “Non-toxic” and the Activity [14] was “inactive”. The Activity [15] was “inactive”, the Activity [16] was “Non-toxic” and the Activity [17] was “Non-toxic”. For the same compound, the Activity [18] was “Non-toxic”, the Activity [19] was “Non-toxic” and the Activity [20] was “Non-toxic”. For the same compound, the Activity [21] was “Non-toxic”, the Activity [22] was “Non-toxic” and the Activity [23] was “Non-toxic”. For the same compound, the Activity [24] was “Non-toxic”, the Activity [25] was “Non-toxic” and the Activity [7] was “inactive”. The Activity [26] was “inactive”, the Activity [27] was “inactive” and the Activity [28] was “Active”. For the same compound, the Activity [29] was “Active”, the Activity [30] was “inactive” and the Activity [31] was “Non-toxic”. For the same compound, the Activity [32] was “Non-toxic”, the Activity [33] was “Non-toxic” and the Activity [34] was “Non-toxic”. For the same compound, the Activity [35] was “Non-toxic”, the Activity [8] was “Non-toxic” and the Activity [36] was “inactive”. For the same compound, the Activity [37] was “inactive” and the Activity [38] was “inactive”.
